The values below come from ChEMBL document CHEMBL1121934, “2,3-dihydro and carbocyclic analogues of tryptamines: interaction with serotonin receptors” (J Med Chem, 1982).

In this assay the target is 5-hydroxytryptamine receptor 2B (Rattus norvegicus, UniProt P30994). The assay is described as follows: The binding affinity to 5-hydroxytryptamine 2B receptor of rat fundus. The settings on record: read-out: pA2 (converted). In short, it runs like this: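 Isolated rat stomach fundus strip preparation. After a 1-h equilibration, 5-HT oxalate dose-response curves (9–11 increasing concentrations) were run without and with 4–5 increasing concentrations of test compound. Apparent affinity was expressed as pA2 by Arunlakshana–Schild analysis, with linear regression giving both pA2 and Schild plot slope.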
Sequence of 5-hydroxytryptamine receptor 2B (P30994 whole entry): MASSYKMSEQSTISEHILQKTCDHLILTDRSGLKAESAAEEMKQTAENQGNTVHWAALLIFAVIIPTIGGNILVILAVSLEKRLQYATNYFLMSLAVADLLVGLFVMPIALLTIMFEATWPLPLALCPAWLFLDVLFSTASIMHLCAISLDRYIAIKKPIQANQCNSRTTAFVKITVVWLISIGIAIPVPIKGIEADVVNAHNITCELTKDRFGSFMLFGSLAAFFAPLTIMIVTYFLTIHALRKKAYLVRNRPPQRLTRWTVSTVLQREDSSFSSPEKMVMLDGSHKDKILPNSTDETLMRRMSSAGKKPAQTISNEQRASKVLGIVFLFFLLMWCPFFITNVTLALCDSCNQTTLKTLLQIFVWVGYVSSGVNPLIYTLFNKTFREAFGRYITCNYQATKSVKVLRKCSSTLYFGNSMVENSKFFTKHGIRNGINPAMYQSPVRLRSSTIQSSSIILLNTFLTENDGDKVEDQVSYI
Take `CN(C)CCC(=O)c1ccccc1`: the Kb is 4790 nM.
For the compound `CNCCC1CCc2ccccc21` (racemic), the Kb is 4270 nM.
Under `CN(C)CCCc1ccccc1` stands 8130 nM; under `COc1ccc2c(c1)C(CCN(C)C)CN2` (racemic), 182 nM.
Next, `CNCCc1c[nH]c2ccccc12`: 1070 nM; `NCCC1CCc2ccccc21` (racemic): 2510 nM.
For `NC1CCc2ccccc2C1` (stereo not drawn), the Kb is 2450 nM.
Turning to `NCCc1c[nH]c2ccccc12` [TRYPTAMINE], the Kb is 537 nM.
Turning to `CN(C)CCC1CCc2ccccc21` (racemic), the Kb was 4570 nM.
Under `CN(C)CCNc1ccccc1` stands 955 nM; under `CNCCC1CCc2ccccc21` (stereo in doubt; 4d), 2190 nM; under `CN(C)CCC1CNc2ccccc21` (racemic), 2090 nM.
Under `CN(C)CCC1=CCc2ccccc21` stands 2090 nM.
